Assay outcomes (PubChem)
Most compounds without a hit are left out; they make up all but 2.4% or so of the library.
L929 necroptosis = L929 zVAD cell death inhibition; L929 zVAD necroptosis rescue, ATP luminescence, 24 h; with zVAD 60 µM; viability rescue, % at 10 µM; 220,000 tested, 0.38% active;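 active = activation, scaled between plate controls, above about 75%, limit read from the data; inactive = activation under that limit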;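 also: 0% = zVAD with DMSO and 100% = DMSO alone without zVAD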
Autophagy mod = modulators of autophagy; calls only at 10 µM (by protocol); AID 463193; 190,000 tested, 0.98% active; MEF GFP-LC3 puncta imaging; test concentration mostly 10 µM;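 active = percentage of spot-positive cells more than 3 SD above its plate mean, without a fluorescence outlier flag or 80% toxicity; inconclusive = no clear call, values can overlap the other calls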;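 also: spot-positive cell cutoff set from DMSO-treated cells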
Hck Nef HTS = human Hck-Nef kinase inhibition; Recombinant Hck-YEEI plus Nef, Z-Lyte FRET kinase assay; inhibition, % at 20 µM; 220,000 tested, 0.68% active; AID 463187;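 active = Hck-Nef kinase inhibition above about 50%, limit read from the data; inactive = inhibition below that limit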;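 also: 0% = DMSO with Hck plus Nef and 100% = Hck alone without Nef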
MDM2 E3 inh = blocks human Mdm2 ubiquitin ligase activity. 210,000 tested, 0.11% active. cell-based MDM2 ubiquitination luciferase reporter, 2 h; 0 = plate control, 100 = twice control, blank-subtracted. signal enhancement, % at 5 µM. Q00987;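 active = signal enhancement of 30% or more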;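 also: luminescence tracks abundance of the self-degrading MDM2-luciferase fusion protein; higher signal means inhibition of MDM2 E3 ligase activity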
Target sequence (Q00987 whole entry, looked up, the tested form may be a part): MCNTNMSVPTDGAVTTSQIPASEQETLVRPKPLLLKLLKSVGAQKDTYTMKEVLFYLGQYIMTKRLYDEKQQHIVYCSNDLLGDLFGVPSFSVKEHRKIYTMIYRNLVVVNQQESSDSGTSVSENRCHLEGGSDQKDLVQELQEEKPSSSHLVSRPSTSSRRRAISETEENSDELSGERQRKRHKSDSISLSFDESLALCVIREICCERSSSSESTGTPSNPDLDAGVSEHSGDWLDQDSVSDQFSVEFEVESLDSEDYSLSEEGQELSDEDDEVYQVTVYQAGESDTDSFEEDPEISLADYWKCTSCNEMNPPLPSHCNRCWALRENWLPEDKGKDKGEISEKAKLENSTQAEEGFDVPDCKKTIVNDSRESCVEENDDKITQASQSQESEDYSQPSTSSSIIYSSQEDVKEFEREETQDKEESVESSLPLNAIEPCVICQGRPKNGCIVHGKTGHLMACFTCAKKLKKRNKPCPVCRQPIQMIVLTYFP
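Material: stable MDM2–luciferase fusion reporter cells / Quantity: 2000 cells/well / Dosing: single 5 µM compound dose, 0.2% final DMSO / Buffer or medium: DMEM / Schedule: 4 h cell settling then 2 h compound exposure, 37 °C / Detection: luminescence with SteadyLite reagent, 15 min at room temperature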
Dynein transport = dynein cargo transport inhibition. 3617.4 mouse cells, GR-EGFP nuclear translocation imaging; test concentration mostly 20 µM; stimulated with dexamethasone, 1 µM; hits give low values. z-score, hits read low. 220,000 tested, 0.47% active. AID 1381;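 active = plate z-score of nuclear minus cytoplasmic receptor signal below a set negative limit, without overly bright fluorescence or cell loss, cut at about -3.5 in these data, passing the limit was not always enough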;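 also: z-score of nuclear minus cytoplasmic ring GR-EGFP intensity difference per well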
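Buffer or medium: tet-free, stripped-serum medium; Also added: dexamethasone, 1.0 µM final; Technique: high-content fluorescence imaging after fixation; Times: 48 h induction, 1 h compound, 30 min dex at 37 °C; Read-out: per-cell GR-EGFP intensity, nucleus versus surrounding cytoplasmic ring, well-averaged.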
TNF necrop inh = blocks TNF-alpha induced death of Jurkat FADD-/- cells; Jurkat FADD-/- TNF necroptosis rescue, ATP luminescence, 24 h; 0 = TNF only, 100 = no-TNF cells; activation (protection from cell death), % at 10 µM; 220,000 tested, 0.068% active; AID 463075;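 active = activation, meaning protection from cell death, of at least 50% relative to plate controls; inactive = activation below 50%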;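 also: necroptosis triggered by 40 ng/mL TNF-alpha added together with compound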
Dynein confirm = dynein cargo transport inhibition, confirmation. calls only at 20 µM. AID 463116. shares compounds with Dynein transport. 1,000 tested, 69% active. 3617.4 GR-EGFP nuclear translocation imaging, dexamethasone-induced;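 active = inhibition of receptor movement into the nucleus at or above a set limit in both runs, with normal cell brightness and cell count; inconclusive = limit reached in only one run, brightness and count normal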;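 also: dexamethasone at 1 µM final in well for 30 min; nuclear minus cytoplasmic GR-EGFP mean intensity difference in channel 2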
Numbers without * were called inactive; i = inactive; u = inconclusive; x = not tested or not shown; + = active, no number.

SMILES | L929 necroptosis | Autophagy mod | Hck Nef HTS | MDM2 E3 inh | Dynein transport | TNF necrop inh | Dynein confirm
Cc1cc(-c2n[nH]c(=S)n2/N=C/c2cccc(O)c2)n[nH]1 | 1 | x | 0 | -12 | 0.22 | 1 | x
CCCC(=O)Nc1sc(C)c(-c2ccc(C(C)CC)cc2)c1C#N (configuration not stated) | 0 | i | -4 | -19 | 1.1 | -1 | x
COc1ccc(N(C(=O)CCl)C(C(=O)NCCc2ccccc2)c2cccs2)cc1Cl (configuration not stated) | 1 | i | 0 | x | -4.8* | -16 | +
CCOC(=O)CSC1=NC(=O)/C(=C/c2ccc(Br)cc2)S1 | 1 | i | 36 | 5 | -4.3* | -12 | +
Cc1ccc(C(C)C)c(OCC(=O)NN=C(CCl)CCl)c1 | 0 | x | 10 | -3 | -4.6* | -20 | +
Cc1cc(C)cc(OC(=O)CS(=O)c2ccc(C(F)(F)F)cc2[N+](=O)[O-])c1 (configuration not stated) | -1 | i | -21 | x | -3.7* | -1 | +
CCOC(=O)/C=c1\s/c(=C\c2ccc(C)cc2)c(=O)n1CC(=O)NCc1ccco1 | 1 | i | 4 | -22 | -0.98 | 2 | x
Cc1ccc(-c2nn(-c3ccccc3)cc2CO)o1 | 0 | i | 7 | -6 | -3.7* | -1 | i
O=C(Cn1nnc(-c2ccc(Cl)cc2)n1)NCc1ccco1 | 2 | i | 16 | -14 | -0.89 | 2 | x
CCn1cc(CNCc2cn(C)nc2-c2ccc(C3CCCCC3)cc2)cn1 | 24 | i | 9 | -9 | -0.16 | 1 | x
CCOC(=O)COc1ccc(/C=C/[N+](=O)[O-])c(OCC(=O)OCC)c1 | 13 | i | 2 | 0 | -4.8* | -22 | +
Cc1cc(/C=C2/C(=O)NN(c3ccccc3)C2=O)c(C)n1-c1cccc(O)c1 | 36 | i | 3 | -51 | -1.1 | 2 | x
COCCCn1c(O)c(/C=C2\N=C(C#N)C(=Nc3ccc(C)cc3)O2)sc1=S | -2 | x | 13 | -22 | -6.4 | -19 | +
COc1cccc(/C=C/C(=O)c2ccc(C)c([N+](=O)[O-])c2)c1 | 1 | i | 7 | 2 | -4* | 2 | +
CC(C)C(c1nnnn1C(C)(C)C)N1CCN(c2cccc(Cl)c2)CC1 (configuration not stated) | 0 | i | -3 | -31 | -0.8 | 1 | x
Cc1ccc(S(=O)(=O)N2CCN(C(=O)c3cc(=O)c4ccccc4o3)CC2)cc1 | 1 | i | -1 | -5 | 0.098 | 3 | x
COc1cccc(N(C(=O)CCl)C(C(=O)NCCc2ccccc2)c2cccs2)c1 (configuration not stated) | 0 | i | 0 | -15 | -5.5* | -13 | +
Cc1ccc2nc(Cl)c3nnnn3c2c1 | 1 | i | 32 | -19 | -5.2* | -14 | +
CN1CCC(N(C)CC(=O)Nc2cccc(Oc3ccccc3)c2)CC1 | -1 | i | 0 | -11 | 0.77 | 0 | x
O=[N+]([O-])c1cc2c(cc1/C=N/NS(=O)(=O)c1ccc(Br)cc1)OCO2 | 1 | i | 24 | -11 | 0.72 | -1 | x
COc1ccccc1-c1cc(C(F)(F)F)nc(S(C)(=O)=O)n1 | 0 | i | -1 | 9 | -4.6* | -23 | +
COc1ccccc1-c1cc(C(F)(F)F)nc(S(=O)(=O)CCCC(=O)NC(C)C)n1 | 0 | i | 2 | -12 | -1.6 | -11 | x
CCn1c(=NC(=O)c2cccc(N3C(=O)CCC3=O)c2)sc2c(OC)ccc(OC)c21 | 0 | i | 11 | -11 | -0.037 | -2 | x
COc1cc2c(cc1OC)CN(CCC(=O)c1ccc(Br)cc1)CC2 | 3 | i | 16 | -8 | -4.1* | 1 | u
Cc1ccc(C(=O)OCn2ncc(Cl)c(Cl)c2=O)cc1 | 36 | u | -1 | 17 | -3.8* | -25 | +
